Measured values reported in paper PMC10316739 (Drug Delivery, 2023).

Key:
[1] = Pharmacokinetics of triptorelin in rats; type: in vivo, female Sprague–Dawley rats
In short: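 Female rats aged 6 weeks were randomised into two groups (n = 8). One group received a 9 μg/kg subcutaneous solution and the other a 9 μg/kg microneedle patch on shaved back skin, pressed 3 min. Heparinised orbital-plexus blood was sampled at 0.5, 1, 2, 4, 8, 24 and 48 h. Plasma was centrifuged, stored at −80 °C and assayed by LC–MS/MS. PK parameters were computed from concentration–time profiles.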

[2] = test system: luteinizing hormone (LH); assay: Pharmacodynamics: plasma LH; type: in vivo, female Sprague–Dawley rats; conditions: rats, triptorelin 9 μg/kg s.c., ELISA, n = 8
In short: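 Six-week-old female rats (200 g ± 20 g) with similar cycles were split randomly into two groups of eight. One group received subcutaneous drug solution (9 μg/kg). The other received the microneedle patch (9 μg/kg) on shaved back skin, finger-pressed 3 min before the base was removed. Orbital-plexus blood was taken into heparinised tubes at 0.5–48 h and plasma stored at −80 °C. LH was measured by ELISA kit.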

[3] = stated in introduction; ref Bethesda, [2012]; cited from earlier work
[4] = female, Sprague-Dawley, rat, plasma, sc, 9 ug/kg

AUC(0-t) [1, 4]: 8.65 ± 0.41 ng·h/mL
Cmax [1, 4]: 10.5 ± 0.6 ng/mL
Tmax [1, 4]: 0.5 h
half-life [1, 4]: 2.11 ± 0.05 h
triptorelin concentration in plasma at 24 h ([1]; rats, 9 μg/kg s.c., 24 h, LC–MS/MS): could not be detected
Compound: CC(C)C[C@H](NC(=O)[C@@H](Cc1c[nH]c2ccccc12)NC(=O)[C@H](Cc1ccc(O)cc1)NC(=O)[C@H](CO)NC(=O)[C@H](Cc1c[nH]c2ccccc12)NC(=O)[C@H](Cc1c[nH]cn1)NC(=O)[C@@H]1CCC(=O)N1)C(=O)N[C@@H](CCCNC(=N)N)C(=O)N1CCC[C@H]1C(=O)NCC(N)=O [triptorelin, Triptorelin acetate]
plasma LH levels at 48 h [2]: returned to a normal physiological state
enhanced activity compared with GnRH [3]: 100 fold
